Laboratory results taken from article PMC3787871 (Bioorganic & medicinal chemistry letters, 2008).
“Also recorded” adds a separate entry of the source. Blank lines part the entries; values can stand above or below the compound they belong to.

Columns and labels:
mGluR4 [1] = settings: cited from earlier work; for EC50: mGluR4 PAM
mGluR1 [2] = molecular target: T1, mGluR1 (Homo sapiens, UniProt Q13255); settings: cited from earlier work
mGluR4 [3] = settings: cited from earlier work
[4] = system: preclinical Parkinson's disease models; settings: cited from earlier work
mGluR4 [5] = molecular target: T2, mGluR4 (Homo sapiens, UniProt Q14833); test: Potentiation of an EC20 of glutamate in human mGluR4/Gqi5 CHO cells; format: cell-based; settings: for mGluR4 PAM activity (in words): potentiation of EC20 glutamate, mGluR4/Gqi5 CHO cells; for loss in potency relative to 6: mGluR4 PAM EC50 versus re-synthesized 6
mGluR4 [6] = molecular target: T2, mGluR4; test: Receptor activation in mGluR4/Gqi5 CHO cells in the absence of glutamate; format: cell-based; settings: no EC20 glutamate added
mGluRs = test: Selectivity screen across the mGluRs; format: cell-based
mGluR1 [7] = molecular target: T1, mGluR1; test: EC20 activation assay, mGluR1; format: cell-based; settings: at 30 μM
mGluR8 = mGluR8 (Homo sapiens, UniProt O00222); test: EC20 activation assay, mGluR8; format: cell-based; settings: at 30 μM
mGluR1 [8] = molecular target: T1, mGluR1; test: mGluR1 antagonist activity; format: cell-based
mGluR4 [9] = molecular target: T2, mGluR4; format: cell-based; settings: at 30 μM compound
Procedure, shortened: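 Human mGluR4 co-expressed with chimeric Gqi5 in CHO cells. Glutamate concentration–response curves run with and without 30 μM test compound; fold shift taken as the leftward displacement of the glutamate curve. Responses expressed as % of maximal glutamate response. Average of at least three independent determinations, each in triplicate.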

T2 sequence (Q14833 33-912): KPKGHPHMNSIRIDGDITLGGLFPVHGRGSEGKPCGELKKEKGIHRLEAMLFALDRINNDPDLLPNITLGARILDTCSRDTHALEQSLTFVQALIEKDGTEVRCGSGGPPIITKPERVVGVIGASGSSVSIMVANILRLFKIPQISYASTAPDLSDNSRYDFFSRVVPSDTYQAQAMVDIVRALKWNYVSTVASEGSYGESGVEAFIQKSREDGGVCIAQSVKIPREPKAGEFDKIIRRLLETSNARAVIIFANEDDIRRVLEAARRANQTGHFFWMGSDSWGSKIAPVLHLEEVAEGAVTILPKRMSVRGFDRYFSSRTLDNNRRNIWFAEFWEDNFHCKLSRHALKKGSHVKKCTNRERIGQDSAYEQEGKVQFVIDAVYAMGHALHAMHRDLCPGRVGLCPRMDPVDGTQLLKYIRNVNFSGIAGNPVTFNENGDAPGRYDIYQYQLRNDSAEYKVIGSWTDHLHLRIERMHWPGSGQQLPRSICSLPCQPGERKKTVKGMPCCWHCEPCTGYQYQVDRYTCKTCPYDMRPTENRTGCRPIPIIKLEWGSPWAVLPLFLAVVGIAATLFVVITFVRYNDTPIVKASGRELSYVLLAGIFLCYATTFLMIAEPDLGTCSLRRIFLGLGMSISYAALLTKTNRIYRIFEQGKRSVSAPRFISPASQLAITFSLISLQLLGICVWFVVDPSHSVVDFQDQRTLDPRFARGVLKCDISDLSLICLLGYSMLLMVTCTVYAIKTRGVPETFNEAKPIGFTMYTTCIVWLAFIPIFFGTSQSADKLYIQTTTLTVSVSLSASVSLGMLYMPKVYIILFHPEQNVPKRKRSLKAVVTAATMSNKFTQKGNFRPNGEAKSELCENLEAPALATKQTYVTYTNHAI
T1 sequence (Q13255 19-1194): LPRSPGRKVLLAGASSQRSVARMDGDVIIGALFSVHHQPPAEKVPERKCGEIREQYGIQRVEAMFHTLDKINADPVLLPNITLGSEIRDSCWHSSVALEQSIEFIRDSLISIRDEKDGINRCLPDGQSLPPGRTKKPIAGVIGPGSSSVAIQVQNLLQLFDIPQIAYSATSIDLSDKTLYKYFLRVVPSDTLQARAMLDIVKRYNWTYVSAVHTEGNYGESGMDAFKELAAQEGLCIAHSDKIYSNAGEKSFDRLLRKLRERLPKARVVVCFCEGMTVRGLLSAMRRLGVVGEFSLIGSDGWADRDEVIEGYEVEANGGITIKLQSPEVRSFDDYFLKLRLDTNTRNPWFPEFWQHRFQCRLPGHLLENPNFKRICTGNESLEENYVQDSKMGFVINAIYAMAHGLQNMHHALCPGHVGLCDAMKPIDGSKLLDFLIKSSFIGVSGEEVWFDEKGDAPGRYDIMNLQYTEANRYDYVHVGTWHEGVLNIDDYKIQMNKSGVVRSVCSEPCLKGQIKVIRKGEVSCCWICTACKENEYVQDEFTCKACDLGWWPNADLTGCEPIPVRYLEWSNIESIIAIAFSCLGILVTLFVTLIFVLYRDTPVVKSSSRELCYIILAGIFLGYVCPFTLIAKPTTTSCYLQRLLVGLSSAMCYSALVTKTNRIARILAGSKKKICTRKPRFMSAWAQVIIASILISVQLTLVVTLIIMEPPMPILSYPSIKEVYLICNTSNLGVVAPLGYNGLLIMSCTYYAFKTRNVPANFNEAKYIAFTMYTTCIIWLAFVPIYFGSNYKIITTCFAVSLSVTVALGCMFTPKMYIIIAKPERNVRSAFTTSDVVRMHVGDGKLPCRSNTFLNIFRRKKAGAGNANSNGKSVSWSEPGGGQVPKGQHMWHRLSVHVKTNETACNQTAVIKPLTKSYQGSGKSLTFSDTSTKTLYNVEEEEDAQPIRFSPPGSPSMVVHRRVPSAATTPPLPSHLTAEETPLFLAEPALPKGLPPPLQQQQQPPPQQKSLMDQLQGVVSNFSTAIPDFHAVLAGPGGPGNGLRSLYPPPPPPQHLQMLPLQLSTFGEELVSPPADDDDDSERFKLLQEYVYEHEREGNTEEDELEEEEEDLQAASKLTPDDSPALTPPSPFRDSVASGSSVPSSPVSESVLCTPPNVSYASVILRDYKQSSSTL
Sequence of mGluR8 (O00222 34-908, species assumed): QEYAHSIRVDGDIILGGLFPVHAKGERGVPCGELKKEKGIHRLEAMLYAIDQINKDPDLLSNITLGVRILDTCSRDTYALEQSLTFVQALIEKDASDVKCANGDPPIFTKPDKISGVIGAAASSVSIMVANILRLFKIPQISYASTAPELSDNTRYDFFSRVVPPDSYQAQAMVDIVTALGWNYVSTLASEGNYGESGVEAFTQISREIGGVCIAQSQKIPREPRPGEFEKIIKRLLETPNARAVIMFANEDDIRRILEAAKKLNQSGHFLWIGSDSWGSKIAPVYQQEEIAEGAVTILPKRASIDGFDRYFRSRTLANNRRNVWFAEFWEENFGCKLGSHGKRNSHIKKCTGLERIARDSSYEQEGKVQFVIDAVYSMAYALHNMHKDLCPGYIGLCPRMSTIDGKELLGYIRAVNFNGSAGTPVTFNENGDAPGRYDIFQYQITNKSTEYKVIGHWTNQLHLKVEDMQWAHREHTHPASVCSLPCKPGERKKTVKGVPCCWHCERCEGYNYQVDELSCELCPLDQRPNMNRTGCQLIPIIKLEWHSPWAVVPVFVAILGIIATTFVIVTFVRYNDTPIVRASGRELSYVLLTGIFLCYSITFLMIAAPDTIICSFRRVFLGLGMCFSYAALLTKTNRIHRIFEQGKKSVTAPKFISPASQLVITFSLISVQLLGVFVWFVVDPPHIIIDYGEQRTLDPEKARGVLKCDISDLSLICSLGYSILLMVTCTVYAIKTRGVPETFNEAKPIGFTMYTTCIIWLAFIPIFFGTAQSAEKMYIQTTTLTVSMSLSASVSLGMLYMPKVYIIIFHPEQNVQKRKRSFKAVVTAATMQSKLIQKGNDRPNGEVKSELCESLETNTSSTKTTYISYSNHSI

SMILES: Cc1ccc(-n2ncc3c(N4CCCC(C)C4)ncnc32)c(C)c1 (stereo not shown) [Compound 4]
- fold shift of the glutamate response (mGluR4 [1]): 11.8 fold
- EC50 (mGluR4 [1]): 5000 nM
- mGluR1 antagonist activity (in words) (mGluR1 [2]): significant mGluR1 antagonist activity
- IC50 (mGluR1 [2]; read-out: IC50 (full antagonist of mGluR1)): 2600 nM

SMILES: O=C(O)[C@H]1CCCC[C@H]1C(=O)Nc1cc(Cl)cc(Cl)c1 [Compound 5]
- EC50 (mGluR4 [1]): 750 nM
- allosteric agonist activity (mGluR4 [3]): significant allosteric agonist activity
- efficacy in preclinical Parkinson's disease models [4]: displayed efficacy in preclinical Parkinson’s disease models

- EC50 (mGluR4 [5]): 650 nM
- mGluR4 PAM activity (in words) (mGluR4 [5]): Concentration-dependent potentiation
- activation of mGluR1 (mGluR1 [7]): moderate activation
- activation of mGluR8 (mGluR8): moderate activation
SMILES: Cc1nc2ccccc2nc1N/N=C/c1ccc(O)cc1 [Compound 6, (E)-4-((2-(3-methylquinoxalin-2-yl)hydrazono)methyl) phenol]
- effect on mGluR4 in the absence of glutamate (mGluR4 [6]): no effect; also recorded: do not elicit receptor activation
- antagonism of mGluRs (mGluRs; EC80 assay): not an antagonist of any mGluR
- selectivity across the mGluRs (mGluRs; activation (EC20 glutamate potentiation) and inhibition (depression of EC80) assays): highly selective for mGluR4
- mGluR1 antagonist activity (mGluR1 [8]): devoid of mGluR1 antagonist activity; also recorded: did not exhibit mGluR1 antagonist activity

- EC50 (mGluR4 [5]): 1800 nM
- fold shift of the glutamate response curve (leftward) (mGluR4 [9]): 2.7 fold
SMILES: Cc1ccc(N2C(=O)c3ccccc3NC2C(C)c2ccccc2)cc1 (stereo not shown) [Compound 7]

- loss in potency relative to 6 (mGluR4 [5]): > 3 fold
SMILES: Cc1nc2ccccc2nc1N/N=C/c1cccc(O)c1 [Compound 12a]

- loss in potency relative to 6 (mGluR4 [5]): > 6 fold
SMILES: Cc1nc2ccccc2nc1N/N=C/c1ccccc1O [Compound 12b]

- mGluR4 PAM activity (in words) (mGluR4 [5]): afforded mGluR4 PAM activity
SMILES: Cc1nc2ccccc2nc1N/N=C/c1ccc(F)cc1 [Compound 12c]

- mGluR4 PAM activity (in words) (mGluR4 [5]): afforded mGluR4 PAM activity
SMILES: Cc1nc2ccccc2nc1N/N=C/c1ccccc1 [Compound 12d]

SMILES: O=C(Nc1ccccc1)[C@]12C[C@H]1/C(=N\O)c1ccccc1O2 [PHCCC, N-phenyl-7-(hydroxyimino) cyclopropa(b)chromen-1a-carboxamide]
- mGluR1 antagonist activity (in words) (mGluR1 [2]): significant mGluR1 antagonist activity
